Shown are actives, neighbours in structure and some others; about 1.8% of the full set was active somewhere.
TNAP inh noacc: human TNAP enzyme inhibitors, primary screen, biochemical, luminescent, no phosphate acceptor, uHTS. Alkaline phosphatase, tissue-nonspecific isozyme (Homo sapiens), P05186. purified TNAP, CDP-star luminescence, 30 min. inhibition, % at 20 µM. hit rate 0.26% among 200,000. AID 1012, 2008;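 active = tissue-nonspecific alkaline phosphatase inhibition above about 50% at 20 µM in the single-dose screen, limit read from the data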
Target sequence (P05186 whole entry, looked up): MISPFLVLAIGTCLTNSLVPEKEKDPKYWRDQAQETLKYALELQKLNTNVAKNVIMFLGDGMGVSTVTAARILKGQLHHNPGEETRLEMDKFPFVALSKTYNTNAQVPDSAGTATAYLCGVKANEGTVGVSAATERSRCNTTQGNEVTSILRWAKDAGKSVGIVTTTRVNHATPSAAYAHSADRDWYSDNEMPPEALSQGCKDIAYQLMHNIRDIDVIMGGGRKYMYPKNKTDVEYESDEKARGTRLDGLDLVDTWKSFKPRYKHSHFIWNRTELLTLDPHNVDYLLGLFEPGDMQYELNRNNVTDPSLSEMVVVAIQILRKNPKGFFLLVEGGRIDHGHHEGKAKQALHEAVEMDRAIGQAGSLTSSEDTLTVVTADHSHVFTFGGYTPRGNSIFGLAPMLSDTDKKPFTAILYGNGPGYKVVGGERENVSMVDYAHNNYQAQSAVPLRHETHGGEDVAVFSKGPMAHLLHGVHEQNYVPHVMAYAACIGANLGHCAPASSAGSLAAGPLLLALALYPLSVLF
TNAP act hiacc: TNAP activators at high phosphate acceptor level, primary screen, biochemical, luminescence, uHTS; 200,000 tested, under 10 active; activation factor at 20 µM; purified TNAP, CDP-star luminescence, 1 M DEA, 30 min; active compounds read high; 0 = EDTA background, 1 = DMSO-only activity; Alkaline phosphatase, tissue-nonspecific isozyme (Homo sapiens), P05186; AID 1136, 2008;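 active = activation factor at least 2 at 20 µM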
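system = human TNAP | amount = enzyme diluted 1/800 final | reagent = 100 µM CDP-star substrate | signal = luminescent substrate turnover signal | dosing = one dose, 20 µM | benchmarks = EDTA negative control, DMSO positive control | measure = activation factor | timing = 30 min reaction, room temperature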
Ins promoter up: insulin promoter activators in MIN6 cells, imaging, high-content screening, mouse beta cells | MIN6 insulin promoter-GFP reporter; active compounds read high | z-score at 5 µM | hit rate 0.3% among 190,000 | AID 1625, 2009;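 active = z-score above 3 at 5 µM with at least 500 cells counted in the well; inconclusive = wells under 500 cells, flagged as cytotoxic or low count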
NCF1 inh: p47phox/p22phox peptide binding inhibitors, primary screen, biochemical, uHTS, NADPH oxidase regulatory subunit | Neutrophil cytosol factor 1 (Homo sapiens), P14598 | fluorescence polarization, 2 h | inhibition, % at 24.7 µM | hit rate 0.53% among 220,000 | AID 1274, 2008;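 active = inhibition above about 30%, limit read from the data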
Autophagy mod: autophagy modulators in MEF cells, primary screen, imaging, high-content, MEF GFP-LC3; MEF GFP-LC3 puncta imaging; test concentration mostly 10 µM; calls only at 10 µM (by protocol); hit rate 0.98% among 190,000;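 active = percentage of spot-positive cells more than 3 SD above its plate mean, without a fluorescence outlier flag or 80% toxicity; inconclusive = no clear call, values can overlap the other calls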
TNAP inh hi DEA: human TNAP enzyme inhibitors, primary screen, biochemical, luminescent, high phosphate acceptor level, uHTS | inhibition, % at 20 µM | purified TNAP, CDP-star luminescence, 1 M DEA | AID 1135, 2008 | hit rate 0.03% among 200,000;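 active = over 50% inhibition of tissue-nonspecific alkaline phosphatase at 20 µM in the single-dose screen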
Large screens that a line does not name were inactive; ! = not active in a repeat.

Cc1ccc(NCC(=O)N/N=C/c2cccc(Oc3ccccc3)c2)cc1	none
CCN(CCNC(=O)C1CCN(S(=O)(=O)CC)CC1)c1ccccc1	none
COc1ccc(-c2nc(N=Nc3ccc(O)cc3)n[nH]2)cc1	TNAP inh noacc 74
COc1cc(C2OCC3C(c4ccc(OC5OC(CO)C(O)C(O)C5O)c(OC)c4)OCC23)ccc1O (stereo unspecified)	TNAP inh noacc 64
O=C(O)c1ccccc1CSc1ccccn1	none
COc1ccc2cc3cc(C(=O)Nc4ccc5c(c4)OCCO5)oc3nc2c1	NCF1 inh 32
CN(Cc1ccccc1NS(=O)(=O)c1ccc2ccccc2c1)C1CCCCC1	none
COC(=O)c1cc(-c2cccs2)[nH]n1	TNAP inh noacc 96
C[c-]1[c-](C)[c-](C)[c-](C)[c-]1C.[Fe].c1cc2nccc(N3CCCC3)[c-]2c1 (stereo unspecified)	NCF1 inh 30! (no result: TNAP inh noacc, TNAP act hiacc, Autophagy mod, TNAP inh hi DEA)
Cc1ccc(S(=O)(=O)c2cc3c(=O)n4ccccc4nc3n(Cc3ccco3)c2=N)cc1C	Autophagy mod active (no result: Ins promoter up)
O=C(c1ccco1)N1CCN(C(=O)c2cc3c(=O)oc4ccccc4c3s2)CC1	Autophagy mod active
COc1ccc(C2CC(=O)C3=C(C2)NC(C)=C(C#N)C3c2ccc(N(C)C)cc2)cc1 (stereo unspecified)	Autophagy mod active (no result: Ins promoter up)
CC[n+]1ccc(/C=C/c2ccc(N(C)C)cc2)c2ccccc21	TNAP inh noacc 52, Ins promoter up inconclusive, TNAP inh hi DEA 54
COc1ccc(OCC(=O)Nc2ccc(S(=O)(=O)Nc3nc(C)cc(C)n3)cc2)cc1	none
Cc1ccccc1NC(=O)C(C)c1cccc(C(=O)c2ccccc2)c1 (stereo unspecified)	none
COc1cc(/C=N/NC(=S)NCCN2CCOCC2)cc(OC)c1O	none
CCOc1ccc(NC(=O)Cn2sc3nc(C)cc(C)c3c2=O)cc1	NCF1 inh 40 (no result: TNAP inh noacc, TNAP act hiacc, Autophagy mod, TNAP inh hi DEA)
O=C(c1cccs1)c1no[n+]([O-])c1C(=O)c1cccs1	Ins promoter up 3.8
O=c1c2ccccc2c(/C=N/c2n[nH]c(CCCO)n2)c(O)n1-c1ccccc1Cl	none
Cc1c(C(=O)NCc2ccccn2)oc2ccc(S(=O)(=O)N3CCOCC3)cc12	NCF1 inh 50
O=C(Nc1cccc(-c2cn3ccccc3n2)c1)c1cc2ccccc2oc1=O	NCF1 inh 43
O=C(CCS(=O)(=O)c1ccc(Br)cc1)N1CCN(c2ccccc2Cl)CC1	none
Cc1ccc(-c2nc(CN(C)Cc3ccc4nccnc4c3)c(C)o2)s1	none
COc1ccc(CNCC(O)(c2ccccc2)c2ccc(Cl)cc2)cc1 (stereo unspecified)	none
O=C(N/N=C/c1ccco1)c1cc(-c2ccc(Cl)s2)[nH]n1	TNAP inh noacc 54 (no result: Ins promoter up)
NC(=O)COC(=O)c1cccc(S(=O)(=O)N2CCCCC2)c1	none
Cc1cccn2cc(CCNC(=O)Cc3cccs3)nc12	none (no result: TNAP inh noacc, TNAP act hiacc, Autophagy mod, TNAP inh hi DEA)
Cc1[nH][nH]c(=O)c1C(c1ccc(N(C)C)c(Br)c1)c1c(C)[nH][nH]c1=O	none (no result: TNAP inh noacc, TNAP act hiacc, Autophagy mod, TNAP inh hi DEA)
Nc1ccc2c(c1)OC1(CCCCC1)O2	NCF1 inh 45
O=S(=O)(c1ccccc1Cl)N1CCC(O)(c2ccc3c(c2)OCO3)CC1	none
Cn1c(/C(C#N)=C/c2ccc(-c3ccc(S(N)(=O)=O)cc3)o2)nc2ccccc21	Autophagy mod active (no result: Ins promoter up)
O=C(CCN1C(=O)C2C3C=CC(C3)C2C1=O)NCCc1ccccc1 (stereo unspecified)	none
Cn1ncc(Cl)c1C(=O)N1CCOCC1	none
C=CCOC(=O)/C(=C/c1cccnc1)NC(=O)c1ccccc1	none (no result: TNAP inh noacc, TNAP act hiacc, Autophagy mod, TNAP inh hi DEA)
CCN(CC)c1ccc(NC(=O)Cn2c(C(C)NC(=O)c3ccc(C)cc3)nc3ccccc32)cc1 (stereo unspecified)	TNAP act hiacc 2.3 (no result: NCF1 inh)
COc1ccc(NC(=O)C(Cl)=C(Cl)Cl)cn1	none
CCCNc1c(F)c(F)c2c(C)c3ccccc3nc2c1F	Autophagy mod active (no result: Ins promoter up)
COc1ccc(N=Cc2c(O)c3ccccc3n2C(C)=O)cc1	NCF1 inh 31 (no result: TNAP inh noacc, TNAP act hiacc, Autophagy mod, TNAP inh hi DEA)
CC1(C)CC(=O)C(CC2=C(O)CC(C)(C)CC2=O)=C(O)C1	Autophagy mod active
O=C1N=c2ccccc2=C1c1sc(=S)n(CC2CCCO2)c1O (stereo unspecified)	none
Cc1c(C(=O)Nc2ccc(Cl)cc2)c2ccccn2c1C(=O)c1ccc(F)cc1	Autophagy mod active
CCN(CC)c1ccc2cc(C#N)c(=O)oc2c1	Ins promoter up 4.2
CCOc1cc(/C=N/N2CCOCC2)ccc1OCc1ccc(C(=O)OC)o1	none
CN(C)S(=O)(=O)c1ccc2c(c1)c(=O)c(C(=O)N1CCOCC1)cn2C	none (no result: Autophagy mod)
Cc1csc(SCC(=O)c2cc(C)n(Cc3cccs3)c2C)n1	none
O=C(Nc1cc(S(=O)(=O)N2CCCCC2)ccc1O)c1ccccc1NS(=O)(=O)c1ccc(F)cc1	none
C/C(CC(=O)Nc1ccc(Cl)cc1Cl)=N\NC(=O)C(=O)N1CCCC1	none
Nc1nc(-c2ccc(Cl)cc2)c(N=Nc2ccc(S(=O)(=O)N3CCOCC3)cc2)s1	Ins promoter up 3.8
COc1cccc(OC)c1-c1nn2c(-c3cc(-c4ccccc4)n[nH]3)nnc2s1	NCF1 inh 54
COc1ccc(-c2cc(=O)oc3cc(OCC(=O)c4cccc([N+](=O)[O-])c4)ccc23)cc1	NCF1 inh 63.8
O=C(N/N=C/c1ccco1)c1cc(-c2cccs2)[nH]n1	TNAP inh noacc 87
CNC[C@H](O)c1ccc(O)c(O)c1	TNAP inh noacc 78, NCF1 inh 51 (no result: Ins promoter up)
O=c1[nH]c(SCc2ccc([N+](=O)[O-])cc2)nc2[nH]ncc12	none
CNC[C@H](O)c1cccc(O)c1	none (no result: Ins promoter up)
Cc1cccc(NC(=S)N(Cc2ccc(Cl)cc2)Cc2ccc(C(=O)O)cc2)c1	Autophagy mod active
Cc1cc(NC(=O)CSc2nnc(C3COc4ccccc4O3)n2N)no1 (stereo unspecified)	NCF1 inh 44 (no result: TNAP inh noacc, TNAP act hiacc, Autophagy mod, TNAP inh hi DEA)
Cn1c(NNC(=O)C2CCCCC2)cc(=O)n(C)c1=O	Autophagy mod active
N=c1c(-c2nc3ccccc3[nH]2)cc(C(=O)c2cccs2)nn1-c1ccccc1	Autophagy mod active (no result: Ins promoter up)
O=C(CCC1CCCCC1)N1CCN(Cc2ccc3c(c2)OCO3)CC1	none
CC(C)(C)c1ccc(NC(=O)Cn2cnc3cc([N+](=O)[O-])ccc3c2=O)cc1	Autophagy mod active
COc1cccc(N2CCN(c3ncnc4c3cnn4-c3ccc(C)cc3C)CC2)c1	Autophagy mod active
N=c1c2c(-c3ccccc3)c(-c3ccccc3)n(Cc3ccccc3)c2ncn1CCCn1ccnc1	Autophagy mod active
COC(=O)c1c(NC(=O)CC2Nc3ccccc3NC2=O)sc(C)c1C (stereo unspecified)	Autophagy mod active (no result: Ins promoter up)
COc1ccc(C(=O)c2no[n+]([O-])c2C(=O)c2ccc(OC)cc2)cc1	none
